Test results from ChEMBL document CHEMBL1777703, “Synthesis and Biological Evaluation of Muraymycin Analogues Active against Anti-Drug-Resistant Bacteria” (ACS Med Chem Lett, 2010).
Values after ≈ are worked out from the molar mass of the structure shown.

What was measured:
[1] = tested on: Staphylococcus aureus; experiment: Antibacterial activity against methicillin-resistant Staphylococcus aureus SR3637 after 20 hrs by broth microdilution method; assay type: functional; details: SR3637, 20 h
How it was run: (§1)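 MIC by broth microdilution following NCCLS guidance in cation-adjusted Mueller-Hinton broth. Compounds tested as serial 2-fold dilutions, tested up to 64 μg/mL. Each well inoculated with 5 × 10^4 CFU of the strain in 0.1 mL. Incubation at 35 °C for 20 h, after which the MIC was scored.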

[2] = tested on: Enterococcus faecalis; experiment: Antibacterial activity against vancomycin-resistant Enterococcus faecalis SR7914 after 20 hrs by broth microdilution method; assay type: functional; details: SR7914, 20 h; how it was run: as §1
[3] = target: T1, Phospho-N-acetylmuramoyl-pentapeptide-transferase (Bacillus subtilis (strain 168), UniProt Q03521); experiment: Inhibition of purified Bacillus subtilis MraY assessed as incorporation of MurNAc-[14C]pentapeptide into lipid 1 after 30 mins
T1 sequence (Q03521 whole entry): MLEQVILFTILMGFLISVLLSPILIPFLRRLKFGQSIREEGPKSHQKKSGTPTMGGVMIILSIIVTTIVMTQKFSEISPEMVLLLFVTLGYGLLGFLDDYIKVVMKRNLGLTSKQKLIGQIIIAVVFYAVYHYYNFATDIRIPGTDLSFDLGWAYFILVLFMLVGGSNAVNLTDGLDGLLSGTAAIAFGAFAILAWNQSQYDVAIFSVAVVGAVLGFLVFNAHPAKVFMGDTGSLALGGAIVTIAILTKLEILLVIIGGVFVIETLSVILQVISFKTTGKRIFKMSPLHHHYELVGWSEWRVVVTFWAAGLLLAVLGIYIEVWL
How it was run: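 Purified B. subtilis MraY. Final mix: 100 mM Tris-HCl pH 7.5, 40 mM MgCl2, 1.1 mM C55-P, 250 mM NaCl, 0.25 mM UDP-MurNAc-[14C]pentapeptide (337 Bq), 8.4 mM N-lauroyl sarcosine. Incubated 30 min at 37 °C. Substrate and lipid I separated by silica TLC and quantified by radioactivity scanning. IC50 calculated relative to an inhibitor-free control.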

[4] = tested on: Enterococcus faecium; experiment: Antibacterial activity against Enterococcus faecium ATCC 19434 after 20 hrs by broth microdilution method; assay type: functional; details: ATCC 19434, 20 h; how it was run: as §1
[5] = tested on: Enterococcus faecium; experiment: Antibacterial activity against vancomycin-resistant Enterococcus faecium SR7917 after 20 hrs by broth microdilution method; assay type: functional; details: SR7917, 20 h; how it was run: as §1
[6] = tested on: Staphylococcus aureus; experiment: Antibacterial activity against methicillin-susceptible Staphylococcus aureus ATCC 29213 after 20 hrs by broth microdilution method; assay type: functional; details: ATCC 29213, 20 h; how it was run: as §1
[7] = tested on: Enterococcus faecalis; experiment: Antibacterial activity against Enterococcus faecalis ATCC 29212 after 20 hrs by broth microdilution method; assay type: functional; details: ATCC 29212, 20 h
How it was run: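 MIC by NCCLS broth microdilution in cation-adjusted Mueller-Hinton broth with serial 2-fold compound dilutions. Inoculum 5 × 10^4 CFU per strain in 0.1 mL. Incubated 35 °C for 20 h before scoring.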

[8] = tested on: HepG2; experiment: Cytotoxicity against human HepG2 cells after 48 hrs by WST-8 assay; assay type: cell-based; details: hepg2, 48 h

`CCCCCCCCCCCCN[C@H](C(=O)O)[C@H](O[C@@H]1O[C@H](CN)[C@@H](O)[C@H]1O)[C@H]1O[C@@H](n2ccc(=O)[nH]c2=O)[C@H](O)[C@@H]1O` showed an MIC [1] greater than 64 µg/mL, an MIC [2] of 64 µg/mL (≈ 104 µM) and an IC50 [3] of 5000 nM. For the same compound, the MIC [4] was 64 µg/mL (≈ 104 µM), the MIC [5] was 64 µg/mL (≈ 104 µM) and the MIC [6] was greater than 64 µg/mL. The MIC [7] was 32 µg/mL (≈ 51.9 µM).

For `CC(C)[C@H](NC(=O)N[C@H](C(=O)N[C@@H](CCCCCCCc1ccc(-c2ccccc2)cc1)C(=O)NCCCN[C@H](C(=O)O)[C@H](O[C@@H]1O[C@H](CN)[C@@H](O)[C@H]1O)C1O[C@@H](n2ccc(=O)[nH]c2=O)[C@H](O)[C@@H]1O)[C@@H]1CCNC(=N)N1)C(=O)O` (single isomer, unassigned), the MIC [1] was 4 µg/mL (≈ 3.6 µM), the MIC [2] was 16 µg/mL (≈ 14.4 µM) and the Activity [8] was “Non-toxic”. It also gave an MIC [4] of 4 µg/mL (≈ 3.6 µM), an MIC [5] of 8 µg/mL (≈ 7.21 µM) and an MIC [6] of 4 µg/mL (≈ 3.6 µM). For the same compound, the MIC [7] was 4 µg/mL (≈ 3.6 µM).

For `CCCCOc1ccc(-c2ccc(CC[C@@H](NC(=O)[C@@H](NC(=O)N[C@H](C(=O)O)C(C)C)[C@@H]3CCNC(=N)N3)C(=O)NCCCN[C@H](C(=O)O)[C@H](O[C@@H]3O[C@H](CN)[C@@H](O)[C@H]3O)C3O[C@@H](n4ccc(=O)[nH]c4=O)[C@H](O)[C@@H]3O)cc2)cc1` (single isomer, unassigned), the MIC [1] was 64 µg/mL (≈ 57.5 µM), the MIC [2] was 64 µg/mL (≈ 57.5 µM) and the Activity [8] was “Non-toxic”. The MIC [4] was 4 µg/mL (≈ 3.6 µM), the MIC [5] was 8 µg/mL (≈ 7.19 µM) and the MIC [6] was 64 µg/mL (≈ 57.5 µM). For the same compound, the MIC [7] was 32 µg/mL (≈ 28.8 µM).

With `CCCCCCOc1ccc(-c2ccc([C@H](NC(=O)[C@@H](NC(=O)N[C@H](C(=O)O)C(C)C)[C@@H]3CCNC(=N)N3)C(=O)NCCCN[C@H](C(=O)O)[C@H](O[C@@H]3O[C@H](CN)[C@@H](O)[C@H]3O)C3O[C@@H](n4ccc(=O)[nH]c4=O)[C@H](O)[C@@H]3O)cc2)cc1` (single isomer, unassigned) the MIC [1] was 8 µg/mL (≈ 7.19 µM), the MIC [2] was 8 µg/mL (≈ 7.19 µM) and the Activity [8] was “Non-toxic”. It also gave an MIC [4] of 4 µg/mL (≈ 3.6 µM), an MIC [5] of 4 µg/mL (≈ 3.6 µM) and an MIC [6] of 4 µg/mL (≈ 3.6 µM). For the same compound, the MIC [7] was 8 µg/mL (≈ 7.19 µM).

For `CCCCCCOc1ccc(-c2ccc([C@@H](NC(=O)[C@@H](NC(=O)N[C@H](C(=O)O)C(C)C)[C@@H]3CCNC(=N)N3)C(=O)NCCCN[C@H](C(=O)O)[C@H](O[C@@H]3O[C@H](CN)[C@@H](O)[C@H]3O)C3O[C@@H](n4ccc(=O)[nH]c4=O)[C@H](O)[C@@H]3O)cc2)cc1` (single isomer, unassigned), the MIC [1] was 16 µg/mL (≈ 14.4 µM), the MIC [2] was 16 µg/mL (≈ 14.4 µM) and the Activity [8] was “Non-toxic”. The MIC [4] was 4 µg/mL (≈ 3.6 µM), the MIC [5] was 8 µg/mL (≈ 7.19 µM) and the MIC [6] was 16 µg/mL (≈ 14.4 µM). It also gave an MIC [7] of 16 µg/mL (≈ 14.4 µM).

Work on `CC(C)C[C@@H](NC(=O)[C@@H](NC(=O)N[C@H](C(=O)O)C(C)C)[C@@H]1CCN=C(N)N1)C(=O)NCCCN[C@H](C(=O)O)[C@H](O[C@@H]1O[C@H](CN)[C@@H](O)[C@H]1O)C1O[C@@H](n2ccc(=O)[nH]c2=O)[C@H](O)[C@@H]1O` (single isomer, unassigned) yielded an MIC [1] greater than 64 µg/mL, an MIC [2] greater than 64 µg/mL and an IC50 [3] of 90 nM. For the same compound, the MIC [4] was greater than 64 µg/mL, the MIC [5] was greater than 64 µg/mL and the MIC [6] was greater than 64 µg/mL. For the same compound, the MIC [7] was greater than 64 µg/mL.

In the case of `CCCCCCCCCCCCCCC[C@H](NC(=O)[C@@H](NC(=O)N[C@H](C(=O)O)C(C)C)[C@@H]1CCN=C(N)N1)C(=O)NCCCN[C@H](C(=O)O)[C@H](O[C@@H]1O[C@H](CN)[C@@H](O)[C@H]1O)C1O[C@@H](n2ccc(=O)[nH]c2=O)[C@H](O)[C@@H]1O` (single isomer, unassigned), the MIC [1] is reported as 4 µg/mL (≈ 3.74 µM), the MIC [2] is reported as 4 µg/mL (≈ 3.74 µM) and the Activity [8] is reported as “Non-toxic”. The IC50 [3] was 330 nM, the MIC [4] was 4 µg/mL (≈ 3.74 µM) and the MIC [5] was 2 µg/mL (≈ 1.87 µM). It also gave an MIC [6] of 2 µg/mL (≈ 1.87 µM) and an MIC [7] of 4 µg/mL (≈ 3.74 µM).

With `CCCCCCCCCCCCCCC[C@@H](NC(=O)[C@@H](NC(=O)N[C@H](C(=O)O)C(C)C)[C@@H]1CCN=C(N)N1)C(=O)NCCCN[C@H](C(=O)O)[C@H](O[C@@H]1O[C@H](CN)[C@@H](O)[C@H]1O)C1O[C@@H](n2ccc(=O)[nH]c2=O)[C@H](O)[C@@H]1O` (single isomer, unassigned) the MIC [1] was 4 µg/mL (≈ 3.74 µM), the MIC [2] was 4 µg/mL (≈ 3.74 µM) and the Activity [8] was “Non-toxic”. The IC50 [3] was 740 nM, the MIC [4] was 0.5 µg/mL (≈ 0.467 µM) and the MIC [5] was 0.25 µg/mL (≈ 0.234 µM). For the same compound, the MIC [6] was 2 µg/mL (≈ 1.87 µM) and the MIC [7] was 2 µg/mL (≈ 1.87 µM).

In the case of `CC(C)[C@H](NC(=O)N[C@H](C(=O)N[C@H](CCCCCCCc1ccc(-c2ccccc2)cc1)C(=O)NCCCN[C@H](C(=O)O)[C@H](O[C@@H]1O[C@H](CN)[C@@H](O)[C@H]1O)C1O[C@@H](n2ccc(=O)[nH]c2=O)[C@H](O)[C@@H]1O)[C@@H]1CCNC(=N)N1)C(=O)O` (single isomer, unassigned), the MIC [1] is reported as 16 µg/mL (≈ 14.4 µM), the MIC [2] is reported as 16 µg/mL (≈ 14.4 µM) and the Activity [8] is reported as “Non-toxic”. The MIC [4] was 4 µg/mL (≈ 3.6 µM), the MIC [5] was 4 µg/mL (≈ 3.6 µM) and the MIC [6] was 8 µg/mL (≈ 7.21 µM). The MIC [7] was 8 µg/mL (≈ 7.21 µM).

For `CCCCOc1ccc(-c2ccc(CC[C@H](NC(=O)[C@@H](NC(=O)N[C@H](C(=O)O)C(C)C)[C@@H]3CCNC(=N)N3)C(=O)NCCCN[C@H](C(=O)O)[C@H](O[C@@H]3O[C@H](CN)[C@@H](O)[C@H]3O)C3O[C@@H](n4ccc(=O)[nH]c4=O)[C@H](O)[C@@H]3O)cc2)cc1` (single isomer, unassigned), the MIC [1] was 32 µg/mL (≈ 28.8 µM), the MIC [2] was 64 µg/mL (≈ 57.5 µM) and the Activity [8] was “Non-toxic”. For the same compound, the MIC [4] was 16 µg/mL (≈ 14.4 µM), the MIC [5] was 32 µg/mL (≈ 28.8 µM) and the MIC [6] was 16 µg/mL (≈ 14.4 µM). For the same compound, the MIC [7] was 16 µg/mL (≈ 14.4 µM).

Compound `CC(C)C[C@H](NC(=O)[C@@H](NC(=O)N[C@H](C(=O)O)C(C)C)[C@@H]1CCNC(=N)N1)C(=O)NCCCN[C@H](C(=O)O)[C@H](O[C@@H]1O[C@H](CN)[C@@H](O)[C@H]1O)[C@H]1O[C@@H](n2ccc(=O)[nH]c2=O)[C@H](O)[C@@H]1O` [MURAMYCIN D2] has an MIC [1] greater than 64 µg/mL, an MIC [2] greater than 64 µg/mL and an IC50 [3] of 10 nM. It also gave an MIC [4] greater than 64 µg/mL, an MIC [5] greater than 64 µg/mL and an MIC [6] greater than 64 µg/mL. For the same compound, the MIC [7] was greater than 64 µg/mL.

`CN[C@H](CC(C)C)C(=O)N[C@H]1C(=O)N[C@@H](CC(N)=O)C(=O)N[C@H]2C(=O)N[C@H]3C(=O)N[C@H](C(=O)N[C@H](C(=O)O)c4cc(O)cc(O)c4-c4cc3ccc4O)[C@H](O)c3ccc(c(Cl)c3)Oc3cc2cc(c3O[C@@H]2O[C@H](CO)[C@@H](O)[C@H](O)[C@H]2O[C@H]2C[C@](C)(N)[C@H](O)[C@H](C)O2)Oc2ccc(cc2Cl)[C@H]1O` [VANCOMYCIN] was tested, and the MIC [2] was greater than 64 µg/mL, the MIC [5] was greater than 64 µg/mL and the MIC [7] was 1 µg/mL (≈ 0.69 µM).
